Shown are actives, neighbours in structure and some others; about 3.7% of the full set was active somewhere.
KCNQ1 pot: potentiators or activators of human KCNQ1 potassium channel | P51787 | CHO-K1 KCNQ1, thallium flux FluxOR fluorescence; stronger effect = higher value | B-score at 10 µM | 0.35% of 310,000 active;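 active = fluorescence ratio B-score, a plate-corrected score, at least three library SD, with initial intensity B-score within 5 SD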
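assay system = KCNQ1-transfected CHO-K1 cells | medium = assay buffer with matched DMSO | probe or stimulus = depolarizing K+/Tl+ stimulus, K2SO4 and Tl2SO4 each 12.5 mM in 5x stock | dosing = single dose | incubation = dye 90 min, compound 20 min, room temperature | detection = kinetic FluxOR fluorescence, 10 s baseline plus 110 s post-stimulus | evaluation = ratio B score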
Kir21 inh: blocks the mouse Kir2.1 inward-rectifier potassium channel; B-score at 10 µM; P35561; HEK293-Kir2.1, FluxOR thallium flux fluorescence; stronger effect = lower value; 0.85% of 310,000 active;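 active = fluorescence ratio B-score at or below minus 3 SD of library scores, with starting-brightness B-score within 2 SD, cut at about -4.2 in these data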;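 note: channel flux triggered by added potassium and thallium sulfate stimulus; B-score of peak minus minimum fluorescence over baseline after thallium stimulus; more negative B-score means stronger Kir2.1 block with less thallium influx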
KCNQ1 block: blocks the human KCNQ1 potassium channel; P51787; CHO-K1 KCNQ1, FluxOR thallium flux fluorescence; stronger effect = higher value; B-score at 10 µM; 1.3% of 310,000 active; AID 2642;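 active = compounds whose thallium flux B-score, printed positive for inhibition, exceeds three library SD while starting fluorescence stays within three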;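 note: channel opened by potassium depolarization with thallium stimulus after 20 min compound exposure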
KCNK3 block: human KCNK3 channel inhibition, primary screen | 0.84% of 340,000 active | B-score at 10 µM | CHO-KCNK3 thallium flux, FluxOR fluorescence; stronger effect = lower value;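 active = B-score under library mean minus 4 SD, starting fluorescence ratio at most library mean plus 5 SD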;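 note: more negative B-score means stronger inhibition of thallium flux through KCNK3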
hERG protect: compounds protecting human hERG from proarrhythmic drug block | Q12809 | activation (rescue from dofetilide block), less the hit threshold, % at 10 µM | AID 1511 | 0.51% of 310,000 active | CHO-hERG, FluxOR thallium flux, dofetilide IC70 present;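 active = activation above the mean of controls blocked by dofetilide plus 5 SD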;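 note: thallium influx through hERG after potassium depolarization seen as dye fluorescence rise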
KCNK9 inh: blocks the human KCNK9 two-pore domain potassium channel; B-score at 10 µM; Q9NPC2; HEK293 KCNK9, FluxOR thallium flux fluorescence; stronger effect = lower value; 1.2% of 310,000 active;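 active = ratio B-score over 3 SD below the library mean, with starting fluorescence within 5 SD of its mean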;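 note: negative B-score means less thallium flux so channel inhibition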
Target sequence (Q9NPC2 whole entry, looked up, the tested form may be a part): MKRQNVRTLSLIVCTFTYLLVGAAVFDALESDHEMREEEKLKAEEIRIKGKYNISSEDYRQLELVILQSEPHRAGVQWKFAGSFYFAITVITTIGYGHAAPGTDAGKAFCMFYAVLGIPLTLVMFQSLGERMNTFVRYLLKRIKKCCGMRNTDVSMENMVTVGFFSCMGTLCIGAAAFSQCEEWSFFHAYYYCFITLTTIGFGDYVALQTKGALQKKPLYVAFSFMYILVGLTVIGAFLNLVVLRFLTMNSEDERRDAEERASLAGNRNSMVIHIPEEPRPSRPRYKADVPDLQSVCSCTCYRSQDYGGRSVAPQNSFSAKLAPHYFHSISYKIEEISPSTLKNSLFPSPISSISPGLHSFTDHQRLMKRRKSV
KCNK3 inh conf: confirmation of human KCNK3 two-pore domain potassium channel inhibitors. ratio percent of control, % at 10 µM. 99% of 2,400 active. shares compounds with KCNK3 block. CHO-KCNK3 thallium flux, FluxOR fluorescence; 0% buffer, 100% carvedilol maximal block;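 active = ratio percent of control, averaged over triplicates, above buffer control mean plus 5 SD, cut at about 64% in these data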;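 note: ratio is the fluorescence rise from min to max over baseline after thallium stimulus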
KCNK3 noninduced: activity in cells without induced KCNK3 expression. shares compounds with KCNK3 block. non-induced KCNK3 parental cells, FluxOR thallium flux; stronger effect = lower value. thallium flux ratio (lower = more inhibition) at 10 µM. 40% of 2,400 active. AID 651747;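 active = thallium flux ratio, averaged over three wells, more than 5 SD below the buffer control mean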;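 note: host cells are CHO cells without KCNK3 induction; ratio is peak minus trough fluorescence over baseline then normalized to buffer controls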
* hit, by the source's call; i = inactive; x = no result shown.

SMILES	KCNQ1 pot	Kir21 inh	KCNQ1 block	KCNK3 block	hERG protect	KCNK9 inh	KCNK3 inh conf	KCNK3 noninduced
CCC(CC)C(=O)Nc1cccc(C(=O)Nc2ccc3c(c2)OCO3)c1	i	1.3	i	-12*	-15	-7.6*	92*	i
c1ccc(-c2nc(NCCCn3ccnc3)c3ccccc3n2)cc1	i	-1	i	-11*	-31	i	100*	0.15*
CCOC(=O)N1C/C(=C\c2ccccc2)C(=O)/C(=C/c2ccccc2)C1	i	0.22	10*	-10*	-13	i	113*	i
CC(Oc1ccc(F)cc1)C(=O)Nc1sc2c(c1C(=O)NCc1cccnc1)CCCC2 (configuration not stated)	i	-0.1	i	-8.9*	-10	i	113*	i
C=CCc1ccc(OCCOCCN(C)C)c(OC)c1	i	-0.24	i	i	-3	i	x	x
O=S(=O)(c1ccccc1)N1CCN(c2ncnc3scc(-c4ccccc4)c23)CC1	i	-1.8	i	i	-7	i	x	x
Cc1ccc(S(=O)(=O)NCc2csc(-c3cccs3)n2)cc1	i	-1.4	i	i	-6	i	x	x
COc1cccc(CN(C)C(=O)c2ccccc2Sc2ccccc2C#N)c1OC	i	-1.4	i	-8.7*	-14	i	98*	i
COc1ccc(C(=O)COC(=O)c2cc(S(=O)(=O)NCc3ccccc3)ccc2O)cc1	i	0.87	i	i	-17	i	x	x
O=C(NCCN1C(=O)S/C(=C\c2ccccc2F)C1=O)C1=COCCO1	i	-0.26	i	i	-11	i	x	x
CCOC(=O)CNC(=O)C1c2ccccc2Oc2ccccc21	i	-0.01	i	-12*	-8	i	50*	i
CCN(CC)CCN(C(=O)CCOc1ccccc1)c1nc2ccc(F)cc2s1	i	0.29	i	i	-19	i	x	x
CN(C)S(=O)(=O)c1ccc(N2CCCC2)c(C(=O)Nc2ccccc2)c1	i	1.9	i	i	-11	i	x	x
Cn1c(SCCOc2ccccc2F)nc2ccccc2c1=O	i	1.2	i	-13*	-12	i	110*	i
BrC(=C\c1ccccc1)/C=N/N1CCN(Cc2ccccc2)CC1	i	-0.19	i	i	-7	i	x	x
COc1cccc(CN(C)C(=O)c2ccc(COc3ccc(Cl)cc3)cc2)c1OC	i	-0.85	i	-11*	-14	i	134*	0.15*
CC(=O)N1c2ccc(S(=O)(=O)N3CCC(C(=O)N4CCN(c5cc(Cl)ccc5C)CC4)CC3)cc2CC1C (configuration not stated)	i	-0.86	6*	-9.5*	-6	i	108*	i
Cc1ccc(C(=O)Nc2cccc(C(=O)N3CCOCC3)c2)cc1Cl	i	1.1	i	i	-18	i	x	x
CN(C)c1oc(-c2ccccc2Cl)nc1S(=O)(=O)c1ccccc1	i	-0.27	i	-9.3*	-8	i	108*	i
COc1cc(-c2nc(CN(C)Cc3nnc(C)o3)c(C)o2)ccc1F	i	0.1	i	i	-7	i	x	x
CCn1c(=NC(=O)c2cccc(N3C(=O)CCC3=O)c2)sc2c(C)ccc(OC)c21	i	2.3	i	-9.4*	-13	i	106*	i
Clc1ccccc1C(c1ccccc1)(c1ccccc1)n1ccnc1	i	-0.68	i	-11*	-14	-18*	129*	0.13*
COC(=O)c1sc(NC(=O)c2ccco2)nc1C	i	-1.9	i	i	-5	i	x	x
